# A selection: hits, their analogues and other compounds. The true share with any hit is near 2%.
# UHRF1 binding – UHRF1 methyl-DNA binding inhibition. inhibition, % at 4.4 µM. AID 687016. Q96T88. actives 0.75% (n = 370,000). UHRF1 binding to methylated oligo, TR-FRET; in the data active = inhibition above about 21%;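 note: UHRF1 SRA domain binding a hemimethylated CpG hairpin DNA probe; 0% = median of test compound wells and 100% = reference inhibitor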
# ASAP1 inh – inhibitors of human ASAP1 ArfGAP activity; actives 0.19% (n = 360,000); Q9ULH1; ASAP1-stimulated ARF1 GTP hydrolysis, GDP FP detection; inhibition, % at 16.5 µM; in the data active = inhibition above about 25%;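 note: 0% = vehicle with enzyme and substrate and 100% = no enzyme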
# TCR-CD3 inh – inhibitors of human TCR-CD3 interaction; TAMRA-labeled TCR probe fluorescence, biochemical; inhibition, % at 9.4 µM; actives 0.37% (n = 360,000); AID 651800; in the data active = inhibition above about 19%;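 note: recombinant mutant TCR 2C K166C tagged with TAMRA read by polarization; 0% = receptor in buffer alone and 100% = receptor with positive control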
# LEDGF integ inh – blocks HIV-1 LEDGF/p75-dependent DNA integration. TR-FRET IN-LEDGF/p75 DNA integration, Eu/Cy5. inhibition, % at 3.7 µM. actives 0.64% (n = 370,000). AID 743269;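 active = inhibition above the screen-wide mean plus 3 SD, cut at about 13% in these data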;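 note: signal is the Cy5 over europium emission ratio at 671 and 618 nm; 0% = plate median of compound wells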
# MBD2 inh – inhibitors of human MBD2 binding to methylated oligonucleotide; actives 0.31% (n = 370,000); AID 686964; TR-FRET; inhibition, % at 4.4 µM; Q9UBB5; in the data active = inhibition above about 13%
# Target sequence (Q9UBB5 whole entry, looked up): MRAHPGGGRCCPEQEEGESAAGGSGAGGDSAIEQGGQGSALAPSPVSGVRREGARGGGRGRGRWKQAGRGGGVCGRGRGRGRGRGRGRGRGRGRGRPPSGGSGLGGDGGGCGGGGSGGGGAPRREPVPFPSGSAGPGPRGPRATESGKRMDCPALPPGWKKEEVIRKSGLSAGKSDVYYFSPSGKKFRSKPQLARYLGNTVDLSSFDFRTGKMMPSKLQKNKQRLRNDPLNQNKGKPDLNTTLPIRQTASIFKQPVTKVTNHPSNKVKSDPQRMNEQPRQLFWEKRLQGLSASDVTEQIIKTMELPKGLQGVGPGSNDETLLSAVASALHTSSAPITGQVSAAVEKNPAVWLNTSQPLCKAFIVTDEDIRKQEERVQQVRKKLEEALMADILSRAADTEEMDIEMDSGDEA
# ARFGAP1 inh – rat ARFGAP1 inhibition; Arfgap1-stimulated ARF1 GTP hydrolysis, GDP FP detection; inhibition, % at 16.5 µM; actives 0.26% (n = 360,000);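 active = inhibition above a per-plate limit, mean inhibition of low control wells plus 3 SD, cut at about 25% in these data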;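 note: 0% = DMSO wells with enzyme and 100% = wells lacking Arfgap1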
# Target sequence (Q62848 1-136 limits assumed): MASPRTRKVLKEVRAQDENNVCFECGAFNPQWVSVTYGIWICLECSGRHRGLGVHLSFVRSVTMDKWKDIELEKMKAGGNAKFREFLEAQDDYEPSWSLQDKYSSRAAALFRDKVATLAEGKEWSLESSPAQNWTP
#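 Material: rat Arfgap1 catalytic domain, aa 1-136; also added: human ARF1(Δ1-17)-GTP substrate; compound dosing: one concentration, 16.5 µM, DMSO 1.26%; incubation: GTP hydrolysis reaction 2 h at 25 °C; measured by: Tracer-displacement fluorescence polarization with EDTA stop, 620/688 nm; evaluation: % inhibition from polarization; repeats: one replicate per compound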
# * = called active by the depositor; · = no result given.
SMILES,UHRF1 binding,ASAP1 inh,TCR-CD3 inh,LEDGF integ inh,MBD2 inh,ARFGAP1 inh
O=C1C(NC(=O)N2c3ccccc3C=Cc3ccccc32)CCCCN1Cc1ccc(Cl)cc1 (configuration not stated),27*,·,·,-4,1,·
COc1ccc(S(=O)(=O)N/N=C(/C)c2ccncc2)cc1,27*,-10,13,1,2,5
O=C(Nc1ccc2c(c1)C(=O)NC2=O)c1ccccc1,-1,1,7,4,1,2
CN(C)c1ccc(C=c2c3cc([N+](=O)[O-])ccc3n3c2cc(-c2ccccc2)[n+]3C)cc1,15,20,57*,-4,3,39*
C#CCOCCOCCOCCNc1nc(N2CCOCC2)nc(N2CCN(C(=O)CCCCCCCCCCNC(=O)[C@@H](CCC(=O)O)n3cc(CCCCCN)nn3)CC2)n1,1,7,-7,-1,-5,10
COc1ccc(Cl)cc1NC(=O)c1cccc(-n2cnnn2)c1,-1,3,10,1,2,-5
CCCC#Cc1ccc2c(c1)O[C@H](CN(C)C(=O)CC1CC1)[C@H](C)CN([C@@H](C)CO)S2(=O)=O,24*,-16,-9,-4,11,4
CN(CCOc1ccccc1)C(=O)c1cc(S(=O)(=O)N2CCOCC2)c(Cl)cc1Cl,0,14,-3,-4,2,3
FC(F)(F)c1cc(Cl)c2nc(-c3ccco3)c(Cc3ccccc3C(F)(F)F)n2c1,21*,-2,6,8,5,1
COc1ccccc1CN[C@@H]1CC[C@@]23CCCN2C(=O)CCC[C@H]3C1,2,·,·,-1,4,·
COCC(C)OC(=O)/C(C#N)=C\c1coc2ccc(C)cc2c1=O (configuration not stated),45*,7,5,4,-2,12
C/C=C/C=C\C(=O)Nc1cccc(C2=NOC3(C2)C[C@H](C(N)=O)N(C(=O)CC#N)C3)c1 (some centres not stated),13,-1,14,2,19*,17
COc1ccc(-c2nc3c(C)cc(Br)cn3c2CC2CCCCC2)cc1OC,23*,0,-5,-2,10,-3
CCOc1ccc(-n2ccnc(SCC(=O)NCCc3ccccc3)c2=O)cc1,-3,-6,7,1,-3,-10
O=[N+]([O-])c1cc(Br)cc(/C=N/n2cnnc2)c1O,40*,7,-1,1,-12,3
COc1cc(NC(C)CCCNC(C)C)c2ncccc2c1OC (configuration not stated),-1,-3,2,14*,-7,7
CSCC[C@H](NC(=O)[C@H]1N2C(=O)c3ccccc3C2SC1(C)C)C(=O)NCc1ccncc1 (some centres not stated),1,15,-3,3,-2,-3
CN(Cc1ccccc1F)C(=O)C1CCC(CNS(=O)(=O)c2cccc3cccnc23)CC1 (configuration not stated),0,·,·,-5,11,·
CNC(=O)[C@@H](NC(=O)[C@H](CC(C)C)[C@H](O)C(=O)NO)C(C)(C)C,1,·,·,-1,1,·
c1ccc(Nc2nc(-c3ccccn3)cs2)cc1,1,4,-1,10,-6,-9
COc1ccc(OC)c(NC(=O)COC(=O)CCS(=O)(=O)c2ccc(Cl)cc2)c1,21*,6,4,5,4,-1
COc1ccc(CCN2C(=O)CCC2(C)c2nnnn2Cc2ccccc2)cc1OC (configuration not stated),3,-11,-7,-3,5,-1
O=C(C1CC1)N1CCC(Oc2cccc(C(=O)N3CCCCC3CCO)c2)CC1 (configuration not stated),3,15,-3,-6,-1,8
C[C@@H]1CN([C@@H](C)CO)C(=O)CCCn2nncc2CO[C@@H]1CN(C)C(=O)Nc1ccccc1C(F)(F)F,22*,2,-3,-4,-1,10
CCCNS(=O)(=O)c1ccc(OCC(=O)Nc2ccc3c(c2)OCCO3)c(C)c1,-1,11,1,1,-1,14
SMILES,UHRF1 binding,ASAP1 inh,TCR-CD3 inh,LEDGF integ inh,MBD2 inh,ARFGAP1 inh
CC1CCCCC1NC(=O)COC(=O)c1cc(=O)[nH]c2ccccc12 (configuration not stated),14,6,-4,-3,4,2
O=C(Nc1ccc(Br)cc1)C1CCCN(C2=NS(=O)(=O)c3ccccc32)C1 (configuration not stated),6,-4,-4,-1,1,-13
C/C(=N/NC(=O)C1CC1(c1ccccc1)c1ccccc1)c1ccco1 (configuration not stated),28*,11,-2,-1,2,0
CN(CC(=O)NCC1CCCO1)S(=O)(=O)c1ccc(Br)cc1 (configuration not stated),-2,-6,6,0,0,5
C#CCOCCOCCOCCNc1nc(N2CCN(C(=O)CCCCCCCCCCNC(=O)[C@H](CO)n3cc(CCCSC)nn3)CC2)nc(N2CCN(C(=O)CCCCCCCCCCNC(=O)[C@H](CCCCN)n3cc(CCO)nn3)CC2)n1,25*,11,5,-2,-6,4
CCOC(=O)C1CCCN(C(=O)c2ccc(OC)cc2OC)CC1 (configuration not stated),2,8,-1,2,-3,5
Cn1c(NC(=O)/C=C/c2c(F)cccc2Cl)cc(=O)n(C)c1=O,-4,-2,1,6,1,-2
Cc1cc(N2CCN(C(c3ccnc4ccccc34)c3nnnn3-c3c(C)cccc3C)CC2)c2ccccc2n1 (configuration not stated),24*,3,-2,0,3,-6
CCOc1cc(C(=O)NC(C)CC)cc(OCC)c1OCC (configuration not stated),27*,-4,-1,0,3,-2
Cc1cc(S(=O)(=O)N2CCCOC2CNC(=O)C(=O)NCc2ccco2)ccc1F (configuration not stated),56*,7,1,0,-4,-2
COc1ccc(C(=O)NCc2nnc(SCC(=O)NC3CCCCC3)o2)cc1,3,1,2,-5,-2,5
O=C1C(=Cc2cn(-c3ccccc3)nc2-c2ccc(OCc3ccccc3F)cc2)SC(=S)N1CCS(=O)(=O)O,58*,-7,13,1,3,-9
CC(=O)N1Cc2cc(C(=O)NCC(F)(F)F)nc(-c3cccc(-c4cccnc4)c3)c2[C@H]1CCO,-1,-7,-3,4,-1,-8
CNc1cccccc1=S,15,-1,9,23*,8,-1
CN(C(=O)COC(=O)c1ccccc1NCCO)C1CCS(=O)(=O)C1 (configuration not stated),3,-9,1,0,-5,0
Cc1cc(S(=O)(=O)N2CCCC(N(C)CCc3ccccn3)C2)c(C)cc1Cl (configuration not stated),23*,-5,7,3,9,2
Cc1nn(CC(=O)O)c(C)c1[N+](=O)[O-],-4,9,5,3,-2,-1
Cc1ccc(CNC(=O)C2CC(=O)N(C3CCCCCC3)C2)cc1 (configuration not stated),37*,-10,4,-1,2,-9
Cc1cc(C)n(/N=C/c2ccc(C(C)C)cc2)c(=O)c1C#N,3,10,1,-7,1,-2
CCOc1cc(N2CCOCC2)c(OCC)cc1NC(=O)CSc1nnc(N)s1,-1,-13,4,-4,2,-8

# Assay outcomes (PubChem BioAssay)
